ChEMBL document CHEMBL3525967, “In vitro glucuronidation of the antibacterial triclocarban and its oxidative metabolites” (Drug Metab Dispos, 2012)

What was measured:
Liver = test: Intrinsic clearance in B6C3F1 mouse liver microsomes after 30 mins by LC-ESI-MS analysis; format: ADME; details: 0.5 h
Method in brief: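 2'-OH-TCC at 0.2, 0.5, 1, 2, 3, 5, 10 and 50 µM incubated with liver microsomes (alamethicin, MgCl2, saccharolactone, UDPGA; 37 °C), sampled at 5, 10, 15 and 30 min. Samples ≥5 µM diluted 1:9 in ACN; LC-ESI-MS. KM and vmax fitted from rate vs concentration; intrinsic clearance derived from these; mean and SD of three.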

[1] = Drug metabolism in microsomes (unknown origin) assessed as retention time at 10 uM by LC-UV-MS method; format: ADME, Microsome
Method in brief: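 Retention times were measured on a C18 column (2 × 100 mm, 2.2 µm) at 300 µL/min. Solvent A was 25 mM ammonium acetate with 0.1% acetic acid; solvent B was ACN. Gradient: 30% B isocratic for 2 min, convex 30–85% B to 7.5 min, then […]. Detection was UV at 265 nm and ESI-MS in SRM mode.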

Liver microsome [2] = test: Drug metabolism in human liver microsomes assessed as N-glucuronide-triclocarban formation incubated for 5 mins prior to UDPGA addition measured after 5 to 30 mins by LC-UV analysis; format: ADME
Method in brief: (§1)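 Pooled human kidney or liver microsomes (liver: 25 mixed-gender donors), 5 µg protein, in 200 µL 100 mM potassium phosphate pH 7.4. Alamethicin pre-treated on ice 15 min. Final 10 µM TCC (2% DMSO), with 10 mM MgCl2 and 10 mM saccharolactone, preincubated 5 min at 37 °C. Started with UDPGA (20 mM stock). Sampled at 5, 10, 15 and 30 min into ACN containing 1 µM DCC internal standard.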

[3] = Drug metabolism in B6C3F1 mouse liver microsomes assessed as N'-glucuronide-triclocarban formation incubated for 5 mins prior to UDPGA addition measured after 30 mins by LC-UV-ESI-MS/MS analysis; format: ADME; details: 0.5 h
Method in brief: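 TCC was incubated at 10 µM (2% DMSO) in 100 mM phosphate pH 7.4 with alamethicin-treated microsomes or Supersomes, 10 mM MgCl2 and 10 mM saccharolactone. After 5 min pre-incubation at 37 °C, UDPGA was added to start the reaction. Protein was raised up to 2 mg/mL. Samples were quenched in ACN with 1 µM DCC internal standard, centrifuged, and N-glucuronides detected by LC-ESI-MS/MS in SRM mode.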

[4] = Drug metabolism in human kidney microsomes assessed as N'-glucuronide-triclocarban formation incubated for 5 mins prior to UDPGA addition measured after 30 mins by LC-UV-ESI-MS/MS analysis; format: ADME; details: 0.5 h; method in brief: as §1
[5] = Drug metabolism in human intestinal microsomes assessed as N-glucuronide-triclocarban formation incubated for 5 mins prior to UDPGA addition measured after 5 to 30 mins by LC-UV analysis; format: ADME, Intestine, Microsome
Method in brief: (§2)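 Microsomes or UGT Supersomes (5 µg protein) were held 15 min on ice with alamethicin in 100 mM potassium phosphate pH 7.4. TCC was added at 10 µM (2% DMSO) with 10 mM MgCl2 and 10 mM saccharolactone, pre-warmed 5 min at 37 °C, then started with UDPGA. Samples at 5, 10, 15 and 30 min were quenched in ACN. Product was read by LC-UV at 265 nm; rate came from regression over time, three incubations.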

[6] = molecular target: T1, UDP-glucuronosyltransferase 2B7 (Homo sapiens, UniProt P16662); test: Drug metabolism assessed as human UGT2B7-mediated N-glucuronide-triclocarban formation expressed in baculovirus infected insect sf9 cells incubated for 5 mins prior to UDPGA addition measured after 5 to 30 mins by LC-UV analysis; format: ADME; method in brief: as §2
T1 sequence (P16662 whole entry): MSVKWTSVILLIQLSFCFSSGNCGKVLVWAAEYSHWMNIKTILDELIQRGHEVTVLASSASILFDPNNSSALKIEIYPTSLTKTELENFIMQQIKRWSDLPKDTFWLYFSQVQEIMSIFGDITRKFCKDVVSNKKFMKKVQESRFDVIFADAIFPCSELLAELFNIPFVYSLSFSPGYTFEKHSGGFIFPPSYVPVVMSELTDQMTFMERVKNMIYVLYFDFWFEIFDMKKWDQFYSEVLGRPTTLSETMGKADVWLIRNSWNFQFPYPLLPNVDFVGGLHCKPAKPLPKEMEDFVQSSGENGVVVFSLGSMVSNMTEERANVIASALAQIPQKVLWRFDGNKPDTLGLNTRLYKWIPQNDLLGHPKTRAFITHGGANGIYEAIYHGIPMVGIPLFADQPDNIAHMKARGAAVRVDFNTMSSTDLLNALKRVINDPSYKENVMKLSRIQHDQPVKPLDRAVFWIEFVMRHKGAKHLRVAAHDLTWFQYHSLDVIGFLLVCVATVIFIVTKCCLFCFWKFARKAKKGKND

[7] = Drug excretion in Swiss webster mouse urine assessed as N'-glucuronide-triclocarban formation at 5 mg/kg, po by LC-MS analysis; format: ADME, organism-based; parameters: dose 5 mg/kg, route oral; details: in vivo
Method in brief: (§3)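 Mice were housed two per metabolic cage, with blank urine collected over the 24 h before dosing. TCC was given by oral gavage as a 1 mg/mL solution in 20/80 DMSO/PEG400 (v/v) at 5 mg/kg. Urine was collected at 0-24 h and 24-48 h and analysed by online LC-MS. Values are the mean of two independent experiments.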

[8] = Drug excretion in Swiss webster mouse urine assessed as 2'-O-glucuronide-triclocarban formation at 5 mg/kg, po by LC-MS analysis; format: ADME, organism-based; parameters: dose 5 mg/kg, route oral; details: in vivo; method in brief: as §3
[9] = Drug metabolism in B6C3F1 mouse liver microsomes assessed as N'-glucuronide-triclocarban formation incubated for 5 mins prior to UDPGA addition measured after 5 to 30 mins by LC-UV analysis; format: ADME; method in brief: as §2
[10] = molecular target: T2, UDP-glucuronosyltransferase 2B17 (Homo sapiens, UniProt O75795); test: Drug metabolism assessed as human UGT2B17-mediated N'-glucuronide-triclocarban formation expressed in baculovirus infected insect sf9 cells incubated for 5 mins prior to UDPGA addition measured after 5 to 30 mins by LC-UV analysis; format: ADME; method in brief: as §2
T2 sequence (O75795 whole entry): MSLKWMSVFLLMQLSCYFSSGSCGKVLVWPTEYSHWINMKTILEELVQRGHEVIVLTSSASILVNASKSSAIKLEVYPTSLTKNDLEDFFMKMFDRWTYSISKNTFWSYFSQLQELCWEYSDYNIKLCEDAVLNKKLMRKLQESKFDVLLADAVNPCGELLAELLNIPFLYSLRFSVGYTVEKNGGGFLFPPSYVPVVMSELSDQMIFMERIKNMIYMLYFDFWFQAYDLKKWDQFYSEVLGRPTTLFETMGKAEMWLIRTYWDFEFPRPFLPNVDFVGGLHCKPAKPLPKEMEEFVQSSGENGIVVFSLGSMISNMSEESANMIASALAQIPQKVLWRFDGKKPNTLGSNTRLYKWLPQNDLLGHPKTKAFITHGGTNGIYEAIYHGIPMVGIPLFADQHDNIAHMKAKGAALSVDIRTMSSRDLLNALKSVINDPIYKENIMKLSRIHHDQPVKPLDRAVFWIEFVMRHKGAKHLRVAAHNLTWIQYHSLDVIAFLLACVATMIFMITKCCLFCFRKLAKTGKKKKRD

Liver microsome [11] = test: Drug metabolism in human liver microsomes assessed as N-glucuronide-triclocarban formation incubated for 5 mins prior to UDPGA addition measured after 30 mins by LC-UV-ESI-MS/MS analysis; format: ADME; details: 0.5 h; method in brief: as §1

CLH (Liver) [µL/min/mg] | SMILES | Retention_time [1] [min] | Drug metabolism (Liver microsome [2]) | Drug metabolism [3] | Drug metabolism [4] | Drug metabolism [5] | Drug metabolism [6] | Drug excretion [7] | Drug excretion [8] | Drug metabolism [9] | Drug metabolism [10] | Drug metabolism (Liver microsome [11])
1450 | O=C(Nc1ccc(Cl)c(Cl)c1)Nc1ccc(Cl)cc1O |  |  |  |  |  |  |  |  |  |  | 
 | O=C(Nc1ccc(Cl)cc1)Nc1ccc(Cl)c(Cl)c1 [TRICLOCARBAN] | 5.1 | metabolite_not_detected | metabolite_detected | metabolite_detected | metabolite_not_detected | metabolite_not_detected | metabolite_detected | metabolite_detected | metabolite_not_detected | metabolite_not_detected | metabolite_detected
